ChEMBL document CHEMBL5113504, “Discovery of potent benzoxaborole inhibitors against SARS-CoV-2 main and dengue virus proteases” (Eur J Med Chem, 2022)
Calls of active or inactive are those of the source. No cut-off for these calls is given here.

Experiments:
[1] = target: Replicase polyprotein 1ab (Severe acute respiratory syndrome coronavirus 2) (UniProt P0DTD1); assay: Inhibition of C-terminal His tagged SARS CoV-2 main protease transfected in Escherichia coli BL21 (DE3) using 2-Abz-Ser-AlaVal-Leu-Gln-Ser-Gly-Tyr(3-NO2)-Arg-OH as substrate at 50 uM preincubated for 15 mins followed by substrate addition and measured after 15 mins by FRET assay relative to control; settings: time 30.0 min
[2] = target: Replicase polyprotein 1ab (Severe acute respiratory syndrome coronavirus 2) (UniProt P0DTD1); assay: Inhibition of C-terminal His tagged SARS CoV-2 main protease transfected in Escherichia coli BL21 (DE3) at 50 uM incubated in presence of DTT
How it was run: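 Mpro fluorogenic inhibition assay repeated with 1 mM DTT added to the assay buffer.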

[3] = target: T1, Replicase polyprotein 1ab (Severe acute respiratory syndrome coronavirus 2, UniProt P0DTD1); assay: Chemical stability of the compound in SARS-CoV-2 main protease assay buffer assessed as SARS-CoV-2 main protease-mediated amide bond cleavage at 100 uM measured after 8 hrs by HPLC based UV-Vis analysis; type: ADME; settings: severe acute respiratory syndrome coronavirus 2, buffer
How it was run: (§1)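 Compound incubated with isolated protease (SARS-CoV-2 Mpro or DENV-2 protease) in that enzyme's assay buffer for 8 h; remaining compound quantified by HPLC with UV/Vis detection (peak AUC).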

Trypsin = Trypsin (Homo sapiens, UniProt P07477+P07478+P35030); assay: Inhibition of trypsin (unknown origin) using Boc-Val-Pro-Arg-AMC as substrate assessed as enzymatic cleavage preincubated for 15 mins followed by substrate addition and measured after 15 mins by Continuous fluorimetric assay; type: protein assay
HeLa [4] = assay: Cytotoxicity against human HeLa cells expressing renilla luciferase reporter construct assessed as reduction in cell viability at 12.5 uM by luciferase based analysis; type: toxicity
[5] = target: T1, Replicase polyprotein 1ab; assay: (§2) Inhibition of C-terminal His tagged SARS CoV-2 main protease transfected in Escherichia coli BL21 (DE3) using 2-Abz-Ser-AlaVal-Leu-Gln-Ser-Gly-Tyr(3-NO2)-Arg-OH as substrate preincubated for 15 mins followed by substrate addition and measured after 15 mins by FRET assay
[6] = target: Genome polyprotein (dengue virus type 2) (UniProt P29990); assay: Inhibition of full length DENV2 NS2B-NS3 protease in human HeLa cells expressing luciferase reporter gene at 12.5 uM incubated for 24 hrs by luminescence analysis relative to control; type: cell-based
How it was run: (§3)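 Stable DENV2pro reporter HeLa cells seeded at 2×10^4 per well and dosed immediately; 24 h at 37 °C, lysed 15 min, coelenterazine (2.75 μM in PBS) injected, luminescence read 5 s. Triplicates; % inhibition vs untreated cells; EC50 by 4-parameter fit with cell-free background subtraction.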

HeLa [7] = assay: Cytotoxicity against human HeLa cells expressing luciferase-based DENV-2 protease reporter system assessed as reduction in cell viability by celltiter-blue assay; type: toxicity
How it was run: (§4)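 CellTiter-Blue viability in HeLa reporter cells or Huh-7 cells, on plates run in parallel with the reporter or titer-reduction assay under the same treatment; each concentration in triplicate.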

[8] = target: Replicase polyprotein 1ab (Severe acute respiratory syndrome coronavirus 2) (UniProt P0DTD1); assay: as §2, with “Potency index, ratio of boceprevir IC50 to test compound IC50 for inhibition” for “Inhibition”; settings: time 30.0 min
[9] = target: T1, Replicase polyprotein 1ab; assay: Inhibition of C-terminal His tagged SARS CoV-2 main protease transfected in Escherichia coli BL21 (DE3) assessed as inhibition constant by Michaelis-Menten analysis
[10] = Permeability of compound in PBS at pH 7.4 measured after 5 hrs by HPLC-UV based PAMPA assay; type: ADME; settings: pH 7.4, 5 h
Genome polyprotein [11] = target: T2, Genome polyprotein (dengue virus type 2, UniProt P29990); assay: Inhibition of full length DENV2 NS2B-NS3 protease in human HeLa cells expressing luciferase reporter gene incubated for 24 hrs by luminescence analysis; type: cell-based; how it was run: as §3
dengue virus type 2 = assay: Antiviral activity against Dengue virus serotype 2 infected in Huh-7 cells assessed as reduction in virus titer at 12.5 uM incubated for 48 hrs followed by infection of Vero E6 cells with supernatant and measured after 7 days by crystal violet staining based analysis relative to control; type: functional; design: scale not given: the % may be the effect or the level left; settings: time 9 day
How it was run: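 Huh-7 cells (1×10^4/well, overnight) infected with DENV-2 at MOI 1 for 2 h, medium changed, compound added; 48 h, triplicate supernatants pooled. Titer by plaque assay: Vero E6 infected 1 h with 10^-1 to 10^-6 dilutions, plaque medium 7 days, formaldehyde-fixed, crystal violet stained, plaques counted.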

[12] = target: Replicase polyprotein 1ab (Severe acute respiratory syndrome coronavirus 2) (UniProt P0DTD1); assay: Reversible inhibition of C-terminal His tagged SARS CoV-2 main protease transfected in Escherichia coli BL21 (DE3) at 100 uM preincubated for 2 hrs followed by dilution to 3 uM and substrate addition measured after 15 mins by fluorimetric assay; settings: time 135.0 min
Genome polyprotein [13] = target: T2, Genome polyprotein; assay: Chemical stability of the compound in DENV2 NS2B-NS3 protease assay buffer assessed as DENV2 NS2B-NS3 protease-mediated amide bond cleavage by measuring reduction in AUC at 100 uM measured after 8 hrs by HPLC analysis; type: ADME; settings: dengue virus type 2, buffer; how it was run: as §1
[14] = target: Replicase polyprotein 1ab (Severe acute respiratory syndrome coronavirus 2) (UniProt P0DTD1); assay: […] inhibition of C-terminal His tagged SARS CoV-2 main protease transfected in Escherichia coli BL21 (DE3) assessed as decrease in Vmax with constant Km using varying concentrations of 2-Abz-Ser-AlaVal-Leu-Gln-Ser-Gly-Tyr(3-NO2)-Arg-OH as substrate by Michaelis-Menten analysis
Huh-7 = assay: Cytotoxicity against human Huh-7 cells infected with Dengue virus serotype 2 assessed as reduction in cell viability by celltiter-blue assay; type: toxicity, cell-based; how it was run: as §4

| SMILES | inhibition [1] | inhibition [2] | Stability [3] | IC50 (Trypsin) | Activity (HeLa [4]) | IC50 [5] | inhibition [6] | CC50 (HeLa [7]) | Ratio IC50 [8] | Ki [9] | permeability [10] | EC50 (Genome polyprotein [11]) | Activity (dengue virus type 2) | inhibition [12] | Stability (Genome polyprotein [13]) | inhibition [14] | Activity (Huh-7) |
| --- | --- | --- | --- | --- | --- | --- | --- | --- | --- | --- | --- | --- | --- | --- | --- | --- | --- |
| N=C(N)Nc1ccc(C(=O)Nc2ccc3c(c2)B(O)OC3)cc1 | 87.4% | Active | Stable | 61.4 µM | Non-Toxic | 13.9 µM | 23% | > 200 µM |  |  |  |  |  |  |  |  |  |
| O=C(Nc1ccc2c(c1)B(O)OC2)c1cccc(OCc2ccccc2)c1 | 99.6% | Active | Stable |  | Non-Toxic | 6.1 µM | 81.2% | 55.2 µM | 3 | 6.2 µM | Permeable | 2.4 µM | 67.4% | Active | Stable | Active | Non-Toxic |
